Measurements from ChEMBL document CHEMBL3864163, “I. Discovery of a novel series of CXCR3 antagonists. Multiparametric optimization of N,N-disubstituted benzylamines” (Bioorg Med Chem Lett, 2016).

Experiments:
[1] = molecular target: T1, C-X-C chemokine receptor type 3 (Homo sapiens) (UniProt P49682); assay: Displacement of [125I]-CXCL10 from human recombinant CXCR3 transfected in Flp-In-CHO cell membranes at 10 uM after 60 mins by gamma counting method relative to control
T1 sequence (whole entry): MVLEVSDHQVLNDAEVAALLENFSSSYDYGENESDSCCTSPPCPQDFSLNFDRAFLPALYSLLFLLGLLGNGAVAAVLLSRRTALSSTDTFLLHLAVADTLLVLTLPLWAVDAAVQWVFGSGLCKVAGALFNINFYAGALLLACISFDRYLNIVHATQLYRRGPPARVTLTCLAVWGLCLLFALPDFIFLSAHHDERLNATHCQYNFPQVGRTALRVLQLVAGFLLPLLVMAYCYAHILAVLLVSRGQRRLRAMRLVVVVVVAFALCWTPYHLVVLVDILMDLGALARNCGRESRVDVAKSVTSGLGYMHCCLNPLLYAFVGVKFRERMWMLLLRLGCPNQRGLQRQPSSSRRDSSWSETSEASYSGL

[2] = molecular target: Mu-type opioid receptor (Homo sapiens) (UniProt P35372); assay: Displacement of [3H]DAMGO from recombinant human mu opioid receptor expressed in HEK293 cells at 10 uM after 60 mins by scintillation counting method relative to control; format: cell-based
Chain of Mu-type opioid receptor (Homo sapiens) (P35372 whole entry): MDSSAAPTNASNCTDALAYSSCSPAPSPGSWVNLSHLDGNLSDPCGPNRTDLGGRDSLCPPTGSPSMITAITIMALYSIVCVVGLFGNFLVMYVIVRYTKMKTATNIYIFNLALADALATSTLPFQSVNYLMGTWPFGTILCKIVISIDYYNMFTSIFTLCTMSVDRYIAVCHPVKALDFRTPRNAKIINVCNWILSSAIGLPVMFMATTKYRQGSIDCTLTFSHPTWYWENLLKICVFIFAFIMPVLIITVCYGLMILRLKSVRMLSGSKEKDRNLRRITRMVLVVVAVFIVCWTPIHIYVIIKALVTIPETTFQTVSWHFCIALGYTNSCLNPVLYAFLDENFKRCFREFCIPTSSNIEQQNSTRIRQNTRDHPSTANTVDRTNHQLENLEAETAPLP

[3] = Intrinsic clearance in human hepatocytes assessed per 10^6 cells at 5 uM; format: ADME, cell-based, Hepatocyte
[4] = molecular target: T2, Muscarinic acetylcholine receptor M2 (Homo sapiens) (UniProt P08172); assay: Displacement of [3H]AF-DX384 from recombinant human muscarinic M2 receptor expressed in CHO cells at 10 uM after 60 mins by scintillation counting method relative to control; format: cell-based
T2 sequence (whole entry): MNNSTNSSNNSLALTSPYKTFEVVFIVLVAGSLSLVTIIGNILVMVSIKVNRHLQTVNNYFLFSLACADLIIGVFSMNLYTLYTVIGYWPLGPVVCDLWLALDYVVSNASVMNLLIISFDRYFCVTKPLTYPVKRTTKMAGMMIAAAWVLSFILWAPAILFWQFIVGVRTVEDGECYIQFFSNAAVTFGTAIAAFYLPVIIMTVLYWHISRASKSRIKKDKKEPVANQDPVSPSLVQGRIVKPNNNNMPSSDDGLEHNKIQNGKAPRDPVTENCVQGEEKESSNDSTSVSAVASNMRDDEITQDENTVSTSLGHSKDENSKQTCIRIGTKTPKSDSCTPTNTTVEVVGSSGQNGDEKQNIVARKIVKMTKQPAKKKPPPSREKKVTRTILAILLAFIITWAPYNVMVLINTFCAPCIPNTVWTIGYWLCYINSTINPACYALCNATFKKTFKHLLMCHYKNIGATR

[5] = Absolute oral bioavailability in Balb/c mouse at 10 mg/kg; format: ADME, organism-based; settings: in vivo
In short: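 Male Balb/c mice dosed once orally at 10 mg/kg and once intravenously at 3 mg/kg. Either 4 animals per route were profiled individually, or sparse sampling used 24 mice with 3 per time point for mean profiles. Absolute oral bioavailability was derived from the two routes.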

[6] = Apparent permeability across human Caco2 cells after 2 hrs by LC-MS method; format: ADME, cell-based; settings: Caco-2
In short: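 Caco-2 monolayers checked for integrity, then dosed alongside high- and low-permeability controls. Apical and basal samples taken at 2 h. Four transport conditions: A-B at pH 6.5/7.4 (0% or 0.5% BSA apical, 5% BSA basal), and A-B and B-A at pH 7.4/7.4 (0.5% BSA both sides). Compound quantified by LC/MS. Rapid transport defined as Papp >20 nm/s.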

[7] = Metabolic stability in mouse liver microsomes assessed as parent compound remaining in presence of NADPH by LC-MS/MS method; format: ADME
In short: (§1)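 Compound incubated with liver microsomes (human or mouse) plus NADPH at 37 °C. Loss of parent was followed by LC-MS-MS and reported as percent. Stability bands: low <40%, medium 40–60%, high >60%.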

[8] = Metabolic stability in human liver microsomes assessed as parent compound remaining in presence of NADPH by LC-MS/MS method; format: ADME; in short: as §1
[9] = molecular target: T3, Muscarinic acetylcholine receptor M1 (Homo sapiens) (UniProt P11229); assay: Displacement of [3H]pirenzepine from recombinant human muscarinic M1 receptor expressed in CHO cells at 10 uM after 60 mins by scintillation counting method relative to control; format: cell-based
T3 sequence (whole entry): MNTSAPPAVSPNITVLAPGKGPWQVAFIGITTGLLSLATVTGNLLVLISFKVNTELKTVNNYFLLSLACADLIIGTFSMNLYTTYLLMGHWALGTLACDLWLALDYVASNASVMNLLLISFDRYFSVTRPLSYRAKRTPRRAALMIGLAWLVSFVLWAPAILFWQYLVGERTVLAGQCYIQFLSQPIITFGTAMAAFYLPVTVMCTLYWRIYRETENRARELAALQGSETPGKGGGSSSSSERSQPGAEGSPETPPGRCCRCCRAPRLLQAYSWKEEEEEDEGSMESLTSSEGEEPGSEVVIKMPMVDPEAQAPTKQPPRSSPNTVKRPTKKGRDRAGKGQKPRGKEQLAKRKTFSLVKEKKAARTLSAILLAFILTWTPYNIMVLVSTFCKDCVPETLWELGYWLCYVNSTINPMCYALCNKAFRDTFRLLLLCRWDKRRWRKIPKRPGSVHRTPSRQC

[10] = molecular target: T4, C-X-C chemokine receptor type 3 (Homo sapiens, UniProt P49682); assay: Displacement of [125I]-CXCL10 from human recombinant CXCR3 transfected in Flp-In-CHO cell membranes after 60 mins by gamma counting method
T4 sequence (P49682 whole entry): T1 sequence (whole entry)

[11] = molecular target: T5, Alpha-1A adrenergic receptor (Homo sapiens) (UniProt P35348); assay: Displacement of [3H]prazosin from recombinant human alpha 1A adrenergic receptor expressed in CHO cells at 10 uM after 60 mins by scintillation counting method relative to control; format: cell-based
T5 sequence (whole entry): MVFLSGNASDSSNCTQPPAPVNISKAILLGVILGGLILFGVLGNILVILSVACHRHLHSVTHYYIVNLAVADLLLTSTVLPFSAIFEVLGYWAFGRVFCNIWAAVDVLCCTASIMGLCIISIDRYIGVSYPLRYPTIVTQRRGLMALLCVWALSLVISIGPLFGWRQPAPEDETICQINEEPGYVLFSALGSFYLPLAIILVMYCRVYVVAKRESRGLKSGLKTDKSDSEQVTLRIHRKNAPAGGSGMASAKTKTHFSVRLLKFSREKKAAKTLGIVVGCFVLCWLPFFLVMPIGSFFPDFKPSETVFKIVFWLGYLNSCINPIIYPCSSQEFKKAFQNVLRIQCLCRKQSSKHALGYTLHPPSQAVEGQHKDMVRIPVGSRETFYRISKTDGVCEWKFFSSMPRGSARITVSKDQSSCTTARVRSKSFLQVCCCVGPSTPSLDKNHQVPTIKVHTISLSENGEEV

[12] = molecular target: Histamine H1 receptor (Homo sapiens) (UniProt P35367); assay: Displacement of [3H]pyrilamine from recombinant human histamine H1 receptor expressed in HEK293 cells at 10 uM after 60 mins by scintillation counting method relative to control; format: cell-based
Chain of Histamine H1 receptor (Homo sapiens) (P35367 whole entry): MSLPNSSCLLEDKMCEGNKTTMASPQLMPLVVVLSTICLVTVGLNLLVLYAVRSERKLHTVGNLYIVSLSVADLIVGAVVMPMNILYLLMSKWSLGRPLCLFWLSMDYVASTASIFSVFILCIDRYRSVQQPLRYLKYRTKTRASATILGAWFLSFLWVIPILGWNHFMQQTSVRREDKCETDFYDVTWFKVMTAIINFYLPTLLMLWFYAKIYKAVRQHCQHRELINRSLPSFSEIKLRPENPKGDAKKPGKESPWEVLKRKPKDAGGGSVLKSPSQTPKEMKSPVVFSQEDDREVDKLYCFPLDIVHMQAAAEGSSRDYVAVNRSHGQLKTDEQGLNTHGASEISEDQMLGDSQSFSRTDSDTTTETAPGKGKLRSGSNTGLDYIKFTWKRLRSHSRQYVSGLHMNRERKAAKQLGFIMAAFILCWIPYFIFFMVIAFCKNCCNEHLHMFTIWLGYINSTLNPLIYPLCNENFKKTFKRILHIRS

[13] = molecular target: T4, C-X-C chemokine receptor type 3; assay: Antagonist activity at human Galphai4qi4-coupled CXCR3A expressed in engineered CHO cells assessed as inhibition of IP-10-induced calcium mobilization by FLIPR assay; format: functional, cell-based
[14] = molecular target: T6, Alpha-2A adrenergic receptor (Homo sapiens) (UniProt P08913); assay: Displacement of [3H]RX 821002 from recombinant human alpha 2A adrenergic receptor expressed in CHO cells at 10 uM after 60 mins by scintillation counting method relative to control; format: cell-based
T6 sequence (whole entry): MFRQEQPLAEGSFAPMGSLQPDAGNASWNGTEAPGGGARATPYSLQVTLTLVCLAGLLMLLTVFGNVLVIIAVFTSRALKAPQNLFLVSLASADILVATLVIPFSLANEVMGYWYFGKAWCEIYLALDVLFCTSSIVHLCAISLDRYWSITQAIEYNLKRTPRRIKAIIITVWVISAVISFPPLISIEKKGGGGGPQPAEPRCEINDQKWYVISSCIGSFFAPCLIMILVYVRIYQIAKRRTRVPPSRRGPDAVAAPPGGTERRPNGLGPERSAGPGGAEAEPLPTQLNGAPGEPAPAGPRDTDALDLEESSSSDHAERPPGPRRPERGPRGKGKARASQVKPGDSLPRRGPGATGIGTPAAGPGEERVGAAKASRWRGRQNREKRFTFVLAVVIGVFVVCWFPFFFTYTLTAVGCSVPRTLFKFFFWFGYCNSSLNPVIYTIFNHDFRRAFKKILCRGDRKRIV

[15] = Chemical stability of the compound in 1:1 acetonitrile-water at pH 6.5 after 48 hrs by LC-MS method; format: physicochemical; settings: buffer, pH 6.5, 48 h

Structure (SMILES)	inhibition [1]	inhibition [2]	CLH [3]	inhibition [4]	bioavailability [5]	Papp at 2 h [6]	Stability [7]	Stability [8]	further results
COc1ccc(CN(C)C(C)c2ccc3c(c2)CCO3)cc1OCCN1C(=O)CCC1=O (stereo not drawn)	18%	–	–	–	–	–	–	–	–
Cc1cc(CN(C[C@H]2CC[C@H](C(=O)O)CC2)[C@H]2CCc3cc(Cl)ccc32)ccc1OCCN1C(=O)CCC1=O	–	87%	0.09 mL/h	92%	69%	81.2 nm/s	91%	78%	inhibition [9]: 82%
COc1cc(CN(C)C(C)c2ccc3c(c2)CCO3)ccc1OCCCN1C(=O)CCC1=O (stereo not drawn)	39%	–	–	–	–	–	–	–	–
COc1cc(CN(C[C@H]2CC[C@H](C(=O)O)CC2)C2CCc3cc(Cl)ccc32)ccc1OCCN1C(=O)CCC1=O (stereo partly drawn)	–	63 to 64%	–	0%	–	89.8 nm/s	78%	66%	IC50 [10]: 0.024 µM; inhibition [11]: 52%
COc1cc(CN(C[C@H]2CC[C@H](C(=O)O)CC2)[C@@H](C)c2ccc(Cl)cc2)ccc1OCCN1C(=O)CCC1=O	–	74%	–	–	13.3%	52.8 nm/s	91%	91%	–
COc1cc(CN(C)C(C)c2ccc3c(c2)CCO3)ccc1OCCN1C(=O)CCC1=O (stereo not drawn)	–	> 65%	–	> 65%	–	56.2 nm/s	52%	53%	inhibition [12]: > 65%; IC50 [13]: 0.074 µM; inhibition [14]: > 65%; IC50 [10]: 0.403 µM; inhibition [11]: > 65%
COc1cc(CN(C)C(C)c2ccc3c(c2)CCO3)ccc1OCN1C(=O)CCC1=O (stereo not drawn)	8%	–	–	–	–	–	–	–	–
COc1cc(CN(C)C(C)c2ccc3c(c2)CCO3)cc(OCCCN2C(=O)CCC2=O)c1 (stereo not drawn)	15%	–	–	–	–	–	–	–	–
COc1cc(CN(C[C@H]2CC[C@H](C(=O)O)CC2)[C@@H](C)c2ccc(Cl)cc2)ccc1OCCn1c(=O)ccn(C)c1=O	–	–	0.159 mL/h	–	26.7%	80.1 nm/s	76%	62%	–
CC(c1ccc2c(c1)CCO2)N(C)Cc1ccc2c(c1)OCCN2CCN1C(=O)CCC1=O (stereo not drawn)	7%	–	–	–	–	–	–	–	–
COc1cc(CN(C)C(C)c2ccc3c(c2)CCO3)cc(OCCN2C(=O)CCC2=O)c1 (stereo not drawn)	4%	–	–	–	–	–	–	–	–
COc1cc(CN(C[C@H]2CC[C@H](C(=O)O)CC2)C(C)c2ccc3c(c2)CCO3)ccc1OCCN1C(=O)COC1=O (stereo partly drawn)	–	–	–	–	–	11.6 nm/s	93%	88%	Stability [15]: Unstable
CC(c1ccc2c(c1)CCO2)N(C)Cc1ccc2c(c1)OC[C@H](CN1C(=O)CCC1=O)O2 (stereo partly drawn)	36%	–	–	–	–	–	–	–	–

Second part, led by results:

inhibition [1]	inhibition [2]	CLH [3]	inhibition [4]	bioavailability [5]	Papp at 2 h [6]	Stability [7]	Stability [8]	Structure (SMILES)	further results
–	94%	–	72%	–	29.3 nm/s	73%	73%	COc1cc(CN(C[C@H]2CC[C@H](C(=O)O)CC2)C(C)c2ccc3c(c2)CCO3)ccc1OCCN1C(=O)CSC1=O (stereo partly drawn)	–
–	–	0.138 mL/h	97%	93.5%	195 nm/s	87%	73%	Cc1cc(CN(C[C@H]2CC[C@H](C(=O)O)CC2)[C@@H](C)c2ccc(Cl)cc2)ccc1OCCN1C(=O)CCC1=O	inhibition [11]: 71%
–	–	0.083 mL/h	0%	–	57 nm/s	81%	75%	COc1cc(CN(C[C@H]2CC[C@H](C(=O)O)CC2)[C@H]2CCc3c2ccc(Cl)c3Cl)ccc1OCCN1C(=O)CCC1=O	–
–	43%	0.112 mL/h	–	24%	75.2 nm/s	79%	70%	COc1cc(CN(C[C@H]2CC[C@H](C(=O)O)CC2)[C@H]2CCc3cc(Cl)ccc32)ccc1OCCN1C(=O)CCC1=O	inhibition [11]: 25%
–	78%	–	99%	4.1%	22.2 nm/s	87%	70%	Cc1cc(CN(C[C@H]2CC[C@H](C(=O)O)CC2)C(C)c2ccc3c(c2)CCO3)ccc1OCCN1C(=O)CCC1=O (stereo partly drawn)	–
–	–	0.234 mL/h	–	63.3%	157 nm/s	100%	63%	Cc1cc(CN(C[C@H]2CC[C@H](C(=O)O)CC2)[C@@H](C)c2ccc(Cl)cc2)ccc1OCCN1C(=O)CN(C)C1=O	IC50 [10]: 0.099 µM
–	–	0.031 mL/h	16%	47%	29.7 nm/s	81%	73%	COc1cc(CN(C[C@H]2CC[C@H](C(=O)O)CC2)[C@H]2CCc3c2ccc(Cl)c3F)ccc1OCCN1C(=O)CCC1=O	–
